Only some compounds are listed: those with a hit (about 1.9% of all), similar ones and a draw of the others.
MT stabilize HCS: microtubule stabilizers in HeLa cells, primary screen, imaging, high-content imaging. HeLa tubulin immunostaining HCS, 24 h; share of cells brighter than vehicle mean+2SD. % tubulin-high responders, % at 10 µM. 200,000 compounds, 0.83% hits. AID 2205, 2009;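 active = plate Z-score above 3 for both tubulin-high and condensed-nucleus cell shares, with cell loss under 80%, at 10 µM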;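 also: anti alpha tubulin signal scored within the nucleus-defined area of each cell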
ROMK mod: ROMK potassium channel modulators, primary screen, cell-based, thallium flux, MLSMR library; ATP-sensitive inward rectifier potassium channel 1 (Homo sapiens), P48048; 130,000 compounds, 2% hits; AID 1918, 2009; B-score at 10 µM; Tet-inducible ROMK, thallium flux fluorescence; actives lie on both sides;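 active = signal ratio slope over the read window, or its plate-corrected B-score, at least 3 SD from the plate mean, either direction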;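 also: B-score of the F/F0 ratio slope over 7 to 12 s after thallium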
Target sequence (P48048 whole entry, looked up): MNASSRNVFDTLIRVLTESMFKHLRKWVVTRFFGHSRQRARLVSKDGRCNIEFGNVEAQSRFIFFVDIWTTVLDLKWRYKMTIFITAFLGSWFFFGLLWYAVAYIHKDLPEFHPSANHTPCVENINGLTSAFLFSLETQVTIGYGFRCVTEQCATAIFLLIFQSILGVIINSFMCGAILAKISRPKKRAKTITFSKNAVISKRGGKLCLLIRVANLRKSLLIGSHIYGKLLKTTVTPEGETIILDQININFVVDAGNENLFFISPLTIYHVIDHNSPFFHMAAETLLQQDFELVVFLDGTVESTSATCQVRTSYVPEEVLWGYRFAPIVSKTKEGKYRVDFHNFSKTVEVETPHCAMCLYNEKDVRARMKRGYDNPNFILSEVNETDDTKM
b-catenin transl: modulators of beta-catenin nuclear translocation, primary screen, imaging, HeLa cells, immunofluorescence, high-content; nuclear translocation activity, % at 5 µM; 190,000 compounds, 0.3% hits;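 active = nuclear translocation activity above 50% at 5 µM, with a well cell count of 50 or more; inconclusive = wells under 50 cells across six images, flagged as toxic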;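 also: per-cell ratio of nuclear to cytoplasmic median beta-catenin stain intensity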
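Signal – beta-catenin immunofluorescence imaging with DAPI · Test system – human HeLa cell line · Dosing – 5 µM primary single dose, 0.1% DMSO, 0.02–20 µM confirmation series · Measure – % activation, nuclear-to-cytoplasmic median beta-catenin signal ratio per cell · Incubation – 24 h compound exposure at 37°C, 5% CO2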
ROMK hit retest: ROMK channel modulator hit retest, confirmation, cell-based, thallium flux, duplicate, resupplied hits; 3,000 compounds, 54% hits; fluorescence ratio; stronger effect = lower value; normalized thallium flux (F/F0 slope) at 10 µM; shares compounds with ROMK mod;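 active = Flux at 10 µM at least 3 SD below or above vehicle control mean in one or both replicates; inconclusive = no clear call, values can overlap the other calls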
Of the large screens only hits and unclear results are named; the others gave an inactive call (follow-up assays come after a bar, where shown).

COCCCn1c(C)nc2c(c1=O)c1nc3ccccc3nc1n2CCc1ccccc1	ROMK mod -3.96 | ROMK hit retest 0.0498
Cc1cccc(C(=O)N2CCC(=O)N(C(COCc3ccc(Cl)cc3)Cc3ccccc3)CC2)c1 (configuration not stated)	ROMK mod -3.53 (no result: b-catenin transl) | ROMK hit retest 0.0479
Cc1ccc(C(=O)NC(C#N)=C(Cl)Cl)cc1	none | ROMK hit retest 0.061
CCOC(=O)c1nnc(-c2ccccc2)nc1N1CC(C)OC(C)C1 (configuration not stated)	none
CCc1ccc(-c2cc(C(=O)N/N=C/c3ccco3)[nH]n2)cc1	ROMK mod -3.19 | ROMK hit retest 0.0628
COc1ccc(CCNC(=O)CSc2nnc3ccccn23)cc1	none
N=c1c2c(-c3ccccc3)c(-c3ccccc3)oc2ncn1CCCN1CCOCC1	ROMK mod -3.79 | ROMK hit retest inactive
CC1(c2ccccc2)CC(C)(C)N(C(=O)C2CCCO2)c2ccccc21 (configuration not stated)	ROMK mod -3.6 (no result: b-catenin transl) | ROMK hit retest 0.058
COC(=O)c1ccccc1NC(=O)C(=O)NCc1ccncc1	none
Cc1cc(C)n(Cc2ccc(F)cc2)c(=O)c1C#N	none
N=c1c2c(-c3ccccc3)c(-c3ccccc3)n(Cc3ccco3)c2ncn1CCCN1CCOCC1	ROMK mod -2.76 | ROMK hit retest 0.049
CCC(C)C(=O)Nc1ccc(OC)cc1[N+](=O)[O-] (configuration not stated)	none (no result: b-catenin transl)
COc1ccc(-c2nc(C)c(C(C)=O)n2O)cc1[N+](=O)[O-]	none
CN(C)c1ccc(/C=N/NC(=O)c2ccc3nc[nH]c3c2)cc1	none (no result: MT stabilize HCS)
CCOc1ccccc1N(C(=O)c1snc(C(N)=O)c1N)C(C(=O)NCCC(C)C)c1ccco1 (configuration not stated)	ROMK mod -4.48 | ROMK hit retest inactive
N#CC1=C(N)NC(SCC(=O)c2ccc(Br)cc2)=C(C#N)C12CCCCC2	none
Cc1ccccc1C([O-])=Nc1ccc[n+](-c2nc3ccccc3nc2NS(=O)(=O)c2ccccc2)c1	none (no result: MT stabilize HCS)
CCOC(=O)c1ccc[n+](CC(=O)Nc2cc(C(F)(F)F)ccc2Cl)c1	none
COc1cc(/C=C(\C#N)C(=O)NCC2CCCO2)c([N+](=O)[O-])cc1OC (configuration not stated)	none (no result: ROMK mod)
COc1ccc(OCc2nc3ccccc3n2C(C)C)cc1	none
O=C1N=C(N2CCOCC2)S/C1=C\c1ccc(-c2ccccc2Cl)o1	none (no result: ROMK mod) | ROMK hit retest 0.052
O=C(COC(=O)c1ccc(S(=O)(=O)N2CCCC2)cc1)NCc1ccco1	none (no result: MT stabilize HCS, ROMK mod)
CCOC(=O)c1cc(-c2ccccc2)n(CC(=O)Nc2cccc(OC)c2)c1C	ROMK mod -4.79 | ROMK hit retest inactive
CCOC(=O)/C(N=Nc1ccc(F)cc1)=C(/O)c1ccc([N+](=O)[O-])cc1	none (no result: ROMK mod, b-catenin transl)
CCCc1cc(C(=O)OC)c2ccccc2n1	none (no result: b-catenin transl)
COc1ccc(C(C(=O)NCC2CCCO2)N(C(=O)CNC(=O)c2cccs2)c2ccc(C)cc2)cc1OC (configuration not stated)	none
CCOC(=O)N1CCN(c2ncnc3c2[nH]c2ccc(F)cc23)CC1	none (no result: ROMK mod)
COc1cccc(CN2CCN(Cc3cc(OC)c(OC)cc3[N+](=O)[O-])CC2)c1	none
CN(C)C(CNc1ncnc2sc3c(c12)CCCC3)c1ccco1 (configuration not stated)	none
CCOC(=O)C(=CNc1cc(C)ccc1-n1cccc1)C(=O)OCC	none (no result: MT stabilize HCS)
Cc1ccc(C(=O)CSc2cnc3ccccc3n2)cc1C	none (no result: b-catenin transl)
O=C(NCCN1CCOCC1)c1ccc2c(c1)N(Cc1ccccc1F)C(=O)c1ccccc1S2	none
Cc1cc(C)nc(SCc2nc(N)nc(-c3ccccc3O)n2)n1	none (no result: ROMK mod)
CC1CN(S(=O)(=O)c2cccc(C(F)(F)F)c2)CC(C)O1 (configuration not stated)	none (no result: MT stabilize HCS, ROMK mod)
COCCNC(=O)CSc1cc(=O)n(C)c2cc(Cl)ccc12	ROMK mod -9.8 | ROMK hit retest inactive
CCC1=C(OC(=O)N(CC)CC)N2C(=O)OC(=NCCc3c[nH]c4ccccc34)[C@]2(Cc2ccccc2)[C@H]2C1=CC[C@H]1C(=O)N(CC)C(=O)[C@H]12	none (no result: MT stabilize HCS, ROMK mod)
CN(C)CCCNC1=CC(=O)CC(c2ccccc2)C1 (configuration not stated)	none
CC(c1ccon1)N(C)C(=O)CCc1nnc(C2(c3ccc(Cl)cc3)CCC2)o1 (configuration not stated)	none
CC(C)CCN(C)C1CCN(S(=O)(=O)c2cccc(C(F)(F)F)c2)CC1	ROMK mod -2.9 (no result: b-catenin transl) | ROMK hit retest inactive
Cn1c(=S)[nH]c2c(c1=O)C(C)(C)Cc1ccccc1-2	none
CC1CCN(c2cc(N)c(Cl)cc2[N+](=O)[O-])CC1	none (no result: ROMK mod) | ROMK hit retest 0.069
CCOC(=O)N1CCN(C(=O)c2cc(-c3ccc(OCC)cc3)nc3ccccc23)CC1	none (no result: ROMK mod, b-catenin transl)
Cc1cccc(-n2c(Cc3ccccc3)nnc2SCC(=O)N2CCOCC2)c1	none (no result: ROMK mod)
CC(C)c1cccc(C(C)C)c1NC(=S)Nc1cccc(Cl)c1	none (no result: MT stabilize HCS, ROMK mod)
CCN(c1ccccc1)S(=O)(=O)c1ccc(OC)c(NC(=O)C2CC(=O)N(Cc3ccccc3)C2)c1 (configuration not stated)	none (no result: MT stabilize HCS, ROMK mod)
O=C(Nc1ccccc1)N1CCN(Cc2ccc(Cl)cc2)CC1	none (no result: ROMK mod)
Cc1cc(Cl)n2c(nc3ccccc32)c1C#N	ROMK mod -5, b-catenin transl 106 | ROMK hit retest 0.036
COC(=O)c1[nH]c2ccc(Cl)cc2c1NC(=O)Oc1ccccc1	none (no result: ROMK mod)
Cc1c(NC(=S)NC(=O)c2ccc(-c3ccc(Cl)cc3)o2)cccc1C(=O)O	ROMK mod 3.5 | ROMK hit retest inactive
Cc1cccc(C(=O)N2CCN(Cc3ccc4c(c3)OCO4)CC2)c1	none (no result: ROMK mod, b-catenin transl)
Cc1cc2cc(CN(CC3CCCO3)C(=S)NCc3ccco3)c(=O)[nH]c2cc1C (configuration not stated)	none (no result: ROMK mod)
CCOc1ccccc1C(=O)Nc1ccccc1C(N)=O	none (no result: ROMK mod)
N#CC1=C(N)NC(SCC(=O)c2ccc(Cl)cc2)=C(C#N)C12CCCC2	ROMK mod -2.34 | ROMK hit retest 0.0662
Cc1cc(C(=O)N/N=C/c2ccco2)c2ccccc2n1	none (no result: ROMK mod)
Fc1ccc(C2C3=C(Nc4ncnn42)c2ccccc2OC3c2ccncc2)cc1 (configuration not stated)	none (no result: b-catenin transl)
Nc1nc(-c2ccccc2)c(C(=O)Nc2ccccc2)s1	none
O=C1CC(c2ccccc2F)C2=C(COC2=O)N1 (configuration not stated)	none
Cc1cc(C)nc(N2CCCC(C(=O)Nc3nnc(C)s3)C2)n1 (configuration not stated)	none (no result: ROMK mod)
CCOc1cccc2cc(C(=O)NCCC3=CCCCC3)c(=O)oc12	none
O=C(Nc1cccc(-c2cn3cccnc3n2)c1)c1ccc(Br)o1	none (no result: ROMK mod) | ROMK hit retest inconclusive
Cc1ccc(S(=O)(=O)N2CCCCC2)cc1NC(=O)Cn1c(=O)cnc2ccccc21	none

Source: PubChem
